Like-named read-outs stand apart in the source and are kept apart here.
Columns and labels:
[1] = format: physicochemical, mice; details: for Accuracy (RE, %) 25°C for 6 h / Accuracy (RE, %) Frozen for 30 days: stability in mice plasma/blood QC sample; for Accuracy (RE, %) Frozen for 30 days: −80°C; for Accuracy (RE, %) 4°C for 24 h: stability, extracted QC sample in auto-sampler
Procedure, shortened: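 Blank mouse blood spiked with analytes and vitamin C, then extracted with methanol containing daidzein internal standard (0.5 μM) by 1 min vortex. Spun at 20,000 × g for 15 min and dried under air. Three replicates per QC level were held unextracted at 25°C for 6 h, at −80°C for 30 days, or extracted in the 4°C autosampler for 24 h. Analysed by UPLC-MS/MS (C18, formic acid/acetonitrile, positive MRM); accuracy as RE.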

[2] = in vivo; format: in vivo, A/J mice; details: for concentration in the PK study: oral XCHT 500 mg/kg; for detected in the blood: mice, oral XCHT extract 0.5 g/kg
[3] = male A/J mouse, oral XCHT extract 500 mg/kg, blood, mean±SD, n=6
[4] = male A/J mouse, oral XCHT extract 500 mg/kg, blood, median (min~max), n=6
[5] = male, A/J, mouse, whole blood, po, 500 mg/kg

Compound | Accuracy (RE, %) 25°C for 6 h ([1]; spiked concentration 6.25) [%] | Accuracy (RE, %) 25°C for 6 h ([1]; spiked concentration 50) [%] | Accuracy (RE, %) Frozen for 30 days ([1]; spiked concentration 6.25) [%] | Accuracy (RE, %) Frozen for 30 days ([1]; spiked concentration 50) [%] | Accuracy (RE, %) 4°C for 24 h ([1]; spiked concentration 6.25) [%] | Accuracy (RE, %) 4°C for 24 h ([1]; spiked concentration 50) [%] | AUC0-∞ [2, 3] [µM·h] | AUC(0-t) [2, 3] [µM·h] | Cmax [2, 3] [nM] | t1/2 [2, 3] [h] | Tmax [2, 4] | detected in the blood [2] | Accuracy (RE, %) 25°C for 6 h ([1]; spiked concentration 62.5) [%] | Accuracy (RE, %) 25°C for 6 h ([1]; spiked concentration 500) [%] | Accuracy (RE, %) Frozen for 30 days ([1]; spiked concentration 62.5) [%] | Accuracy (RE, %) Frozen for 30 days ([1]; spiked concentration 500) [%] | Accuracy (RE, %) 4°C for 24 h ([1]; spiked concentration 62.5) [%] | Accuracy (RE, %) 4°C for 24 h ([1]; spiked concentration 500) [%] | other results
C[C@H]1O[C@@H](O[C@H]2CC[C@@]3(C)[C@@H](CC[C@]4(C)[C@@H]3C=C[C@]35OC[C@@]6(CCC(C)(C)C[C@H]63)[C@@H](O)C[C@]54C)[C@]2(C)CO)[C@H](O)[C@@H](O[C@@H]2O[C@H](CO)[C@@H](O)[C@H](O)[C@H]2O)[C@H]1O [SSa, saikosaponin a] | −1.5 | 7.4 | 10.8 | 12.1 | 12 | 10.6 |  |  |  |  |  |  |  |  |  |  |  |  | Accuracy (RE, %) 25°C for 6 h ([1]; spiked concentration 0.39): 0.7%; Accuracy (RE, %) Frozen for 30 days ([1]; spiked concentration 0.39): −6.7%; Accuracy (RE, %) 4°C for 24 h ([1]; spiked concentration 0.39): −7.4%; concentration in the PK study ([2]; A/J mice, blood, time 5 min): 0.69±0.26; concentration in the PK study ([2]; A/J mice, blood, time 15 min): 1.17±0.88; concentration in the PK study ([2]; A/J mice, blood, time 30 min): 1.02±0.75; concentration in the PK study ([2]; A/J mice, blood, time 60 min): 1.15±0.77; concentration in the PK study ([2]; A/J mice, blood, time 120 min): 0.85±0.51
C[C@H]1O[C@@H](O[C@H]2CC[C@@]3(C)[C@@H](CC[C@]4(C)[C@@H]3C=C[C@]35OC[C@@]6(CCC(C)(C)C[C@H]63)[C@H](O)C[C@]54C)[C@]2(C)CO)[C@H](O)[C@@H](O[C@@H]2O[C@H](CO)[C@@H](O)[C@H](O)[C@H]2O)[C@H]1O [SSd, saikosaponin d] | −13.0 | 2.4 | 12.5 | 15.0 | 13.1 | 14.5 | 0.02584 ± 0.0185 | 0.02584 ± 0.0185 | 3.42 ± 0.74 | 12.18 ± 5.32 | 0.50 (0.125~0.5) h | detected |  |  |  |  |  |  | Accuracy (RE, %) 25°C for 6 h ([1]; spiked concentration 0.049): 6.8%; Accuracy (RE, %) Frozen for 30 days ([1]; spiked concentration 0.049): 8.7%; Accuracy (RE, %) 4°C for 24 h ([1]; spiked concentration 0.049): −19%
COc1c(O)cc(O)c2c(=O)cc(-c3ccccc3)oc12 [Wogonin, wogonin] |  |  |  |  |  |  |  |  |  |  |  |  | 9.5 | 3.1 | 15 | 10.3 | 14.8 | 13.5 | Accuracy (RE, %) 25°C for 6 h ([1]; spiked concentration 3.9): 11.4%; Accuracy (RE, %) Frozen for 30 days ([1]; spiked concentration 3.9): 8.4%; Accuracy (RE, %) 4°C for 24 h ([1]; spiked concentration 3.9): 9.2%; Tmax ([2]; male, A/J, mouse, whole blood, po, 0.5 g/kg): 0.17 ± 0.09 h; AUC(0-inf) [2, 5]: 0.116 ± 0.0822 µM·h; AUC(0-t) [2, 5]: 0.11 ± 0.0878 µM·h; Cmax [2, 5]: 18.8 ± 6.27 nM; Tmax [2, 5]: 0.167 h; half-life [2, 5]: 6.16 ± 4.85 h
COc1c(O[C@@H]2O[C@H](C(=O)O)[C@@H](O)[C@H](O)[C@H]2O)cc(O)c2c(=O)cc(-c3ccccc3)oc12 [Wogonoside, wogonoside] |  |  |  |  |  |  | 1.55574 ± 0.12091 | 1.44654 ± 0.33091 | 174 ± 42.1 | 4.77 ± 1.24 | 1.625 (0.083~3) h | detected | 8.5 | 1.4 | 10.1 | 11.2 | 15.1 | 12.6 | Accuracy (RE, %) 25°C for 6 h ([1]; spiked concentration 0.488): 14.1%; Accuracy (RE, %) Frozen for 30 days ([1]; spiked concentration 0.488): −10.9%; Accuracy (RE, %) 4°C for 24 h ([1]; spiked concentration 0.488): 2.3%; Tmax ([2]; mean±SD, A/J mice, oral XCHT 0.5 g/kg): 1.58 ± 1.63 h

— article PMC4608253 (Journal of chromatography. B, Analytical technologies in …, 2015)
